According to ChEMBL document CHEMBL1130028, “A comparison of structure-activity relationships between spermidine and spermine analogue antineoplastics” (J Med Chem, 1997):

Tests used:
[1] = system: L1210; assay: Percentage of spermidine after 48 hr of exposure to the compound (4.5 uM ) in L1210 cells; format: functional, Mus musculus
How it was run: (§1)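 Murine L1210 leukemia cells in log-phase growth (RPMI-1640, 10% fetal calf serum or NuSerum, HEPES-MOPS, 1 mM aminoguanidine) exposed to analogue for 48 h. Cells washed twice with cold RPMI-1640 and extracted with 0.6 N HClO4. PUT, SPD and SPM measured by HPLC of DANSYL derivatives and given as percent of untreated controls. Triplicate flasks per experiment.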

[2] = system: L1210; assay: Growth inhibitory activity against L1210 cells (96h); format: functional, cell-based; settings: Mus musculus, L1210, 96 h
How it was run: (§2)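 Murine L1210 leukemia cells were kept in log growth in RPMI-1640 with 10% fetal calf serum or NuSerum, HEPES-MOPS buffer and 1 mM aminoguanidine. IC50 is the concentration giving 50% of untreated control growth, as the mean of at least two experiments.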

[3] = system: L1210; assay: Percentage of putrescine after 48 hr exposure to the compound (4.5 uM ) in L1210 cells; format: functional, Mus musculus; how it was run: as §1
[4] = system: L1210; assay: Percentage of putrescine after 48 hr exposure to the compound (0.9 uM ) in L1210 cells; format: functional, Mus musculus; how it was run: as §1
[5] = target: T1, S-adenosylmethionine decarboxylase proenzyme 1 (Mus musculus) (UniProt P0DMN7); assay: Effect on S-Adenosyl-methionine decarboxylase (AdoMetDC) tested at 1 uM at 6 hour in L1210 cells; format: functional, cell-based
T1 sequence (whole entry): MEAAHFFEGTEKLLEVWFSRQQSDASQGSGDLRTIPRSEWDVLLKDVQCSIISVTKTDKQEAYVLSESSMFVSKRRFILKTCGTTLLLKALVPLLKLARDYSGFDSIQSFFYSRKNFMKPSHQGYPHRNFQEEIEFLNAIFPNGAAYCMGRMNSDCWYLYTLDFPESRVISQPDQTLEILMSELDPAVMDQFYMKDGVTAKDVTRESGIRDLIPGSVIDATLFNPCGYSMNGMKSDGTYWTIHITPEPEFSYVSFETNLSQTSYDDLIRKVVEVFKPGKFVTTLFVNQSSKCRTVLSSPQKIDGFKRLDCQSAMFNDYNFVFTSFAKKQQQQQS
How it was run: (§3)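 L1210 cells were exposed to 1 μM analogue, for 4 h (ODC) or 6 h (AdoMetDC). Activity was measured as 14CO2 released from [14C]carboxyl-labelled L-ornithine (ODC) or S-adenosyl-L-methionine (AdoMetDC) and given as percent of untreated control. Each run included DEHSPM-treated positive controls. Values are the mean of at least three experiments.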

[6] = Binding affinity values for polyamine transporter was determined
[7] = Effect on ornithine decarboxylase (ODC) tested at 1 uM at 4 hour in L1210 cells; format: functional, Mus musculus; how it was run: as §3
[8] = system: L1210; assay: Growth inhibitory activity against L1210 cells (48h); format: functional, cell-based; settings: Mus musculus, L1210, 48 h; how it was run: as §2
[9] = target: Spermidine/spermine N(1)-acetyltransferase (SAT) (Mus musculus) (UniProt Q6P8J2+P48026); assay: Effect on Spermidine/Spermine-Acetyltransferase (SSAT ) at 10 uM at 48 hour in L1210 cells; format: functional, cell-based
Spermidine/spermine N(1)-acetyltransferase (SAT) (Mus musculus), sequence (P48026 whole entry, looked up): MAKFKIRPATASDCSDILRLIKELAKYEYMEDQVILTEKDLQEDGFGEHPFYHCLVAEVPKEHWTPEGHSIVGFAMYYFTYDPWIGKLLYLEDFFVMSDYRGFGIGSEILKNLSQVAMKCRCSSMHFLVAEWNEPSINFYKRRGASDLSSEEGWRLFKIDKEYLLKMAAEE
Spermidine/spermine N(1)-acetyltransferase (SAT) (Mus musculus), sequence (Q6P8J2 whole entry, looked up): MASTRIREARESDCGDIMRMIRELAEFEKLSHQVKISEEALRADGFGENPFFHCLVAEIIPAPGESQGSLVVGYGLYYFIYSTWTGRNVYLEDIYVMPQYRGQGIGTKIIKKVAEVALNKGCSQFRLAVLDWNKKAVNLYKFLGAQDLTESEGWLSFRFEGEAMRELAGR
How it was run: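 L1210 cells were exposed to 10 μM triamine for 48 h. SSAT activity was taken as [14C]N1-acetylspermidine formed from spermidine and [14C]acetyl-CoA, given as percent of untreated control. DENSPM-treated cells served as positive control. Values are the mean of at least three experiments.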

[10] = system: L1210; assay: Percentage of spermidine after 48 hr of exposure to the compound (0.9 uM ) in L1210 cells; format: functional, Mus musculus; how it was run: as §1
[11] = system: L1210; assay: Percentage of spermine after 48 hr exposure to the compound (4.5 uM ) in L1210 cells; format: functional, Mus musculus; how it was run: as §1
[12] = system: L1210; assay: Percentage of putrescine after 48 hr exposure to the compound (100(10)uM) in L1210 cells; format: functional, Mus musculus
How it was run: (§4)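 Log-phase L1210 cells were treated for 48 h with analogue at two concentrations. Cells were washed twice in cold RPMI-1640 and extracted with 0.6 N HClO4. Putrescine, spermidine and spermine were quantified by HPLC of dansyl derivatives and given as percent of untreated controls. Runs were in triplicate with untreated controls.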

[13] = system: L1210; assay: Percentage of putrescine after 48 hr exposure to the compound (500(100)uM )in L1210 cells; format: functional, Mus musculus; how it was run: as §4
[14] = system: L1210; assay: Percentage of spermine after 48 hr exposure to the compound (100(10)uM ) in L1210 cells; format: functional, Mus musculus; how it was run: as §4
[15] = system: L1210; assay: Percentage of spermine after 48 hr exposure to the compound (500(100)uM ) in L1210 cells; format: functional, Mus musculus; how it was run: as §4
[16] = system: L1210; assay: Intracellular levels in L1210 cells following 500 uM exposure.; format: functional, Mus musculus
How it was run: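 L1210 cells were grown 48 h in medium containing 500 μM analogue. Cellular contents were analysed by HPLC of dansyl derivatives and given as pmol/10^6 cells, as parent drug and metabolites with the % of total drug in the cell.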

[17] = system: L1210; assay: Percentage of spermidine after 48 hr of exposure to the compound (500(100)uM ) in L1210 cells; format: functional, Mus musculus; how it was run: as §4
[18] = system: L1210; assay: Percentage of spermidine after 48 hr of exposure to the compound (100(10)uM ) in L1210 cells; format: functional, Mus musculus; how it was run: as §4
[19] = system: L1210; assay: Percentage of putrescine after 48 hr exposure to the compound (75 uM ) in L1210 cells; format: functional, Mus musculus; how it was run: as §4
[20] = system: L1210; assay: Percentage of spermidine after 48 hr of exposure to the compound (15 uM ) in L1210 cells; format: functional, Mus musculus; how it was run: as §4
[21] = system: L1210; assay: Percentage of putrescine after 48 hr exposure to the compound (15 uM )in L1210 cells; format: functional, Mus musculus; how it was run: as §4
[22] = system: L1210; assay: Percentage of spermidine after 48 hr of exposure to the compound (75 uM ) in L1210 cells; format: functional, Mus musculus; how it was run: as §4
[23] = system: L1210; assay: Percentage of spermidine after 48 hr of exposure to the compound (15(1.5)uM ) in L1210 cells; format: functional, Mus musculus; how it was run: as §4
[24] = system: L1210; assay: Percentage of putrescine after 48 hr exposure to the compound (3(0.3)uM ) in L1210 cells; format: functional, Mus musculus; how it was run: as §4
[25] = system: L1210; assay: Percentage of spermidine after 48 hr of exposure to the compound (3(0.3)uM ) in L1210 cells; format: functional, Mus musculus; how it was run: as §4
[26] = system: L1210; assay: Percentage of putrescine after 48 hr exposure to the compound (15(1.5)uM ) in L1210 cells; format: functional, Mus musculus; how it was run: as §4
[27] = system: L1210; assay: Percentage of spermine after 48 hr exposure to the compound (15(1.5)uM ) in L1210 cells; format: functional, Mus musculus; how it was run: as §4
[28] = system: L1210; assay: Percentage of spermine after 48 hr exposure to the compound (3(0.3)uM ) in L1210 cells; format: functional, Mus musculus; how it was run: as §4
[29] = The chronic lethal dose administered as intraperitoneal injection; format: ADME; settings: mouse, ip
How it was run: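 Female CD-1 mice, 10–12 weeks old. Analogue given as hydrochloride salt by ip injection three times daily for 6 days (18 doses). Appetite, weight and appearance monitored daily, and lethality scored 10 days after the final dose.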

Row | SMILES | IC50 [2] [µM] | AdoMetDC [5] [%] | Ki [6] [µM] | ODC [7] [%] | IC50 [8] [µM] | SSAT [9] [%] | Picoequivalents of amine/10e6 cells [16] | further results
1 | NCCCNCCCN [NORSPERMIDINE] | 0.5 | 62 | 7.2 | 11 | 0.9 | 150 |  | Polyamine [1]: 12%; Polyamine [3]: 0%; Polyamine [4]: 38%; Polyamine [10]: 44%; Polyamine [11]: 83%
2 | CCNCCCNCCCNCC | 10 | 45 | 250 | 80 | > 100 | 780 | 13700 | Polyamine [12]: 0%; Polyamine [13]: 0%; Polyamine [14]: 74%; Polyamine [15]: 47%; Polyamine [17]: 7%; Polyamine [18]: 17%
3 | CNCCCCCNCCCCCNC | 0.4 | 97 | 130 | 105 | 15 | 90 | 15500 | Polyamine [19]: 0%; Polyamine [20]: 33%; Polyamine [21]: 0%; Polyamine [22]: 20%
4 | CCNCCCCCNCCCCNCC | 0.2 | 70 | 64 | 100 | 4.5 | 120 | 14590 | Polyamine [23]: 18%; Polyamine [24]: 0%; Polyamine [25]: 47%; Polyamine [26]: 0%; Polyamine [27]: 98%; Polyamine [28]: 99%; LD50 [29]: 375 mg/kg/day
